# Test results: ChEMBL document CHEMBL2424622, “Development of amino-pyrimidine inhibitors of c-Jun N-terminal kinase (JNK): kinase profiling guided optimization of a 1,2,3-benzotriazole lead” (Bioorg Med Chem Lett, 2013)
# How the values were obtained:
# [1] = target: Proto-oncogene tyrosine-protein kinase receptor Ret (Homo sapiens) (UniProt P07949); test: Competitive binding affinity to RET (unknown origin) at 10 uM in presence of ATP relative to control
# [2] = target: T1, Serine/threonine-protein kinase Nek9 (Homo sapiens) (UniProt Q8TD19); test: Competitive binding affinity to NEK9 (unknown origin) at 10 uM in presence of ATP relative to control
# T1 sequence (whole entry): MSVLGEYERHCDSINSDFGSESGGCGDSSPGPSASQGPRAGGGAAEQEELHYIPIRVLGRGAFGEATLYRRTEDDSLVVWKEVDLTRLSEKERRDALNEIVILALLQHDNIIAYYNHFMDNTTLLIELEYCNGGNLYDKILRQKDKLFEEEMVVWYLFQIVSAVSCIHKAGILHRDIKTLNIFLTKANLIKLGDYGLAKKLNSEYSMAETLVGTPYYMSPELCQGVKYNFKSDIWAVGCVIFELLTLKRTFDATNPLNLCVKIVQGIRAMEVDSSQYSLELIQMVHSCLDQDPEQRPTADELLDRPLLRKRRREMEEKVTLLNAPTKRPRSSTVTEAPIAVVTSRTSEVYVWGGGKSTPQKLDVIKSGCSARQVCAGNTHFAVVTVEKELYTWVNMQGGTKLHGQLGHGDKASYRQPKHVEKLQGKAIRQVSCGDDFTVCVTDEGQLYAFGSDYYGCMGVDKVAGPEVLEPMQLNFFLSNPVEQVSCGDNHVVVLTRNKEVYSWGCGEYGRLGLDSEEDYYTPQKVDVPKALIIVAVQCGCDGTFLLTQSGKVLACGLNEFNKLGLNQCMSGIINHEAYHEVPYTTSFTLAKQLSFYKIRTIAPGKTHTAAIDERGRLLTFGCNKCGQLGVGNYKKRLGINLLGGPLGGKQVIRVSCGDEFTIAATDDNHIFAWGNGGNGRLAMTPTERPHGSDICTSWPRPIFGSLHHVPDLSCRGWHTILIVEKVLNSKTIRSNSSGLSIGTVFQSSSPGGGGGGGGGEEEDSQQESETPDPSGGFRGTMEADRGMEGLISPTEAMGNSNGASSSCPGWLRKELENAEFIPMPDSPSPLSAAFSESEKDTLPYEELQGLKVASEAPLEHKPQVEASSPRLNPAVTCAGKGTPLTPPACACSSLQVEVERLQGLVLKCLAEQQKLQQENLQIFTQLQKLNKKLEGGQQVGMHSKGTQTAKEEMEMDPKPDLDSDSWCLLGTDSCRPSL
# How it was run: (§1)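 In vitro ATP-site competition binding assay across a diverse panel of 128 kinases, with compound tested at a single concentration. Kinase selectivity scores (S15) were calculated from the panel profiles.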
# [3] = target: Insulin receptor (Homo sapiens) (UniProt P06213); test: Competitive binding affinity to INSR (unknown origin) at 10 uM in presence of ATP relative to control
# Insulin receptor (Homo sapiens), sequence (P06213 28-758 limits assumed): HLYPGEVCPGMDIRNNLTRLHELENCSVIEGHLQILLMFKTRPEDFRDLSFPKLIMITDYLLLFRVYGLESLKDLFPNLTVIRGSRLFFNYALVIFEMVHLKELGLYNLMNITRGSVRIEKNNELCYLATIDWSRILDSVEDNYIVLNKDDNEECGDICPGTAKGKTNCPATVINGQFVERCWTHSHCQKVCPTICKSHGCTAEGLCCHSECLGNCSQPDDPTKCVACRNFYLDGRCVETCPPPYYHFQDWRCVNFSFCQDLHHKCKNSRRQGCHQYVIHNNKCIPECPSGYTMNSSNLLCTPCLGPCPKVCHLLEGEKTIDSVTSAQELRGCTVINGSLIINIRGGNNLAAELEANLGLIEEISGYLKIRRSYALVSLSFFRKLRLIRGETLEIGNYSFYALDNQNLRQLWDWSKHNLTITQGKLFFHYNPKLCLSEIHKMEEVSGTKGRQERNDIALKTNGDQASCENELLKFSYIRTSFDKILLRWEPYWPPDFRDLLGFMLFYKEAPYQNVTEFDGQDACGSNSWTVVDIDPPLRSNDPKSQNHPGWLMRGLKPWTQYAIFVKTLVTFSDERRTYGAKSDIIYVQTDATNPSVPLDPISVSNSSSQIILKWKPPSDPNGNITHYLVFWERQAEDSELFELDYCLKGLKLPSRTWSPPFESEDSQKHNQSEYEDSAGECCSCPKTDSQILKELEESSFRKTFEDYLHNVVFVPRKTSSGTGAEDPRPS
# Insulin receptor (Homo sapiens), sequence (P06213 763-1382 limits assumed): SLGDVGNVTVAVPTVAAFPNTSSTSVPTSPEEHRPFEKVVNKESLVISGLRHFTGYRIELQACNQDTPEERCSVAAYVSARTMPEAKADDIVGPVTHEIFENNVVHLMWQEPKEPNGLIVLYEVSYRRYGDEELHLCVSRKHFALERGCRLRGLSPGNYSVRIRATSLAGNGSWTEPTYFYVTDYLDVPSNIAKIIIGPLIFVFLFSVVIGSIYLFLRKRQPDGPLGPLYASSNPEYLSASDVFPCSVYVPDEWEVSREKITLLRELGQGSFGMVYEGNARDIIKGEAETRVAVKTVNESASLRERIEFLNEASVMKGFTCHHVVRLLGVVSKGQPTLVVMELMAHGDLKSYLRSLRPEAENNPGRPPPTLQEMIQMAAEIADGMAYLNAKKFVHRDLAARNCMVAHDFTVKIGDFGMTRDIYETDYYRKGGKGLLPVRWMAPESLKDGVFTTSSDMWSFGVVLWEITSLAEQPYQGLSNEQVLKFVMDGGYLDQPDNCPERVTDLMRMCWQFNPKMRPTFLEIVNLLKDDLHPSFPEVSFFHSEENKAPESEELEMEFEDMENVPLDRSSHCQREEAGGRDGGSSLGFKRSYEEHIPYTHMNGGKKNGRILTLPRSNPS
# How it was run: (§2)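 In vitro ATP-site competition binding assay, part of profiling against a diverse panel of 128 kinases. Each compound was tested at a single concentration of 10 µM. Kinome selectivity was summarized as S15 selectivity scores.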
# [4] = target: MAP kinase-interacting serine/threonine-protein kinase 2 (Homo sapiens) (UniProt Q9HBH9); test: Competitive binding affinity to MKNK2 (unknown origin) at 10 uM in presence of ATP relative to control; how it was run: as §1
# MAP kinase-interacting serine/threonine-protein kinase 2 (Homo sapiens), sequence (Q9HBH9 whole entry, looked up): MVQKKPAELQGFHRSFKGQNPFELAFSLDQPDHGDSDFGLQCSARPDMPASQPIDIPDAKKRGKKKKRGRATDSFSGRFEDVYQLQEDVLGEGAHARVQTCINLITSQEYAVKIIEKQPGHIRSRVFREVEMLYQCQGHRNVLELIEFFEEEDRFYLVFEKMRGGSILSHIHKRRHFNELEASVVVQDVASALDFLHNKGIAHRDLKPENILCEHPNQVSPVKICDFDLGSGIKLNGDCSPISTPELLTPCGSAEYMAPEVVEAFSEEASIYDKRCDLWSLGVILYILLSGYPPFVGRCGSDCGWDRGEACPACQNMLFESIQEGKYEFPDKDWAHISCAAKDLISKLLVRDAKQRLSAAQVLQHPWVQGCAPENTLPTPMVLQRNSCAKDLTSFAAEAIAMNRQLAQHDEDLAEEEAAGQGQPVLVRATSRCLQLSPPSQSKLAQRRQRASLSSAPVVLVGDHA
# [5] = target: Mitogen-activated protein kinase kinase kinase 4 (Homo sapiens) (UniProt Q9Y6R4); test: Competitive binding affinity to MAP3K4 (unknown origin) at 10 uM in presence of ATP relative to control; how it was run: as §2
# [6] = target: T2, Ephrin type-B receptor 1 (Homo sapiens) (UniProt P54762); test: Competitive binding affinity to EPHB1 (unknown origin) at 10 uM in presence of ATP relative to control; how it was run: as §2
# T2 sequence (whole entry): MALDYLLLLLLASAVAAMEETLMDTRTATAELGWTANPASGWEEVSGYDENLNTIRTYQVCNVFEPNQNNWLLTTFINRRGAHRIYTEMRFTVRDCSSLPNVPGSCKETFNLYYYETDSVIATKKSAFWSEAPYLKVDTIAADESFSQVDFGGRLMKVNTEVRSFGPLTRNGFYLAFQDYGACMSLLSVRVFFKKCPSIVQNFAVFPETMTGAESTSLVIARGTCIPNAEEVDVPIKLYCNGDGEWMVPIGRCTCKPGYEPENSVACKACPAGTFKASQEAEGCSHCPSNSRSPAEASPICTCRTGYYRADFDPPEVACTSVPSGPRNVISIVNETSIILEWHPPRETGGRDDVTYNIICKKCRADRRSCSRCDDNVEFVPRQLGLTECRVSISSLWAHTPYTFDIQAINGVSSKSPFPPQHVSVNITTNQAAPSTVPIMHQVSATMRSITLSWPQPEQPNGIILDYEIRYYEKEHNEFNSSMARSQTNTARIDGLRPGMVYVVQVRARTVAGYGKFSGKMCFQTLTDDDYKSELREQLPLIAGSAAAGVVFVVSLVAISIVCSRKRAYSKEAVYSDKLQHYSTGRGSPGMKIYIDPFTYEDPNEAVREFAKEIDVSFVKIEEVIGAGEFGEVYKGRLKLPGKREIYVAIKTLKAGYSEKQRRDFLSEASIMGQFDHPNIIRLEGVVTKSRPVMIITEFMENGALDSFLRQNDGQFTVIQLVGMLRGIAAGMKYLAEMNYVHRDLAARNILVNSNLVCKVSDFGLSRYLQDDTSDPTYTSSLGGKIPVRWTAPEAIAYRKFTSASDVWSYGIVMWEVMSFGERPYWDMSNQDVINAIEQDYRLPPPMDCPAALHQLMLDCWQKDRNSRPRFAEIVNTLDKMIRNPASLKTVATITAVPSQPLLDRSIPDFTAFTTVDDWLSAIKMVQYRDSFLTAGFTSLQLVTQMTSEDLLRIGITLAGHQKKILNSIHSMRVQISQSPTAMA
# [7] = target: Death-associated protein kinase 2 (Homo sapiens, UniProt Q9UIK4); test: Competitive binding affinity to DAPK2 (unknown origin) at 10 uM in presence of ATP relative to control
# Death-associated protein kinase 2, sequence (Q9UIK4 whole entry, looked up): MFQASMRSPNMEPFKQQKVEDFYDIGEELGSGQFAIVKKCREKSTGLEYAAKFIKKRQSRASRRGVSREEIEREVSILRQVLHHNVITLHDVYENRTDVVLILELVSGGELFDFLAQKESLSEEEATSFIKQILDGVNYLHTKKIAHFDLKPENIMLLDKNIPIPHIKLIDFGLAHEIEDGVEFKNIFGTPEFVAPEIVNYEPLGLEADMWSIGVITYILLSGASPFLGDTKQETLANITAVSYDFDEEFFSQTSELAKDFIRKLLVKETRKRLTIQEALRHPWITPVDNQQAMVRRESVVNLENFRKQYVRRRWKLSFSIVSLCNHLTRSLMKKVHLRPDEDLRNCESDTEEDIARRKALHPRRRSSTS
# How it was run: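 In vitro ATP-site competition binding assay across a diverse panel of 128 kinases, with each compound tested at a single concentration. Kinase binding is expressed relative to control.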
# [8] = target: c-Jun N-terminal kinase, JNK (Homo sapiens, UniProt P45983+P53779+P45984); test: Inhibition of JNK in human SW1353 cells assessed as inhibition of TNFalpha-induced c-Jun phosphorylation incubated for 30 mins prior to TNFalpha induction measured after 20 mins; type: cell-based
# How it was run: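 SW1353 cells were stimulated with TNFa, and the read-out was inhibition of phosphorylation of the downstream substrate c-Jun. Values are the mean of at least three experiments.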
# [9] = target: Tyrosine-protein kinase BTK (Homo sapiens) (UniProt Q06187); test: Competitive binding affinity to BTK (unknown origin) at 10 uM in presence of ATP relative to control
# Tyrosine-protein kinase BTK (Homo sapiens), sequence (Q06187 whole entry, the tested form may be a part): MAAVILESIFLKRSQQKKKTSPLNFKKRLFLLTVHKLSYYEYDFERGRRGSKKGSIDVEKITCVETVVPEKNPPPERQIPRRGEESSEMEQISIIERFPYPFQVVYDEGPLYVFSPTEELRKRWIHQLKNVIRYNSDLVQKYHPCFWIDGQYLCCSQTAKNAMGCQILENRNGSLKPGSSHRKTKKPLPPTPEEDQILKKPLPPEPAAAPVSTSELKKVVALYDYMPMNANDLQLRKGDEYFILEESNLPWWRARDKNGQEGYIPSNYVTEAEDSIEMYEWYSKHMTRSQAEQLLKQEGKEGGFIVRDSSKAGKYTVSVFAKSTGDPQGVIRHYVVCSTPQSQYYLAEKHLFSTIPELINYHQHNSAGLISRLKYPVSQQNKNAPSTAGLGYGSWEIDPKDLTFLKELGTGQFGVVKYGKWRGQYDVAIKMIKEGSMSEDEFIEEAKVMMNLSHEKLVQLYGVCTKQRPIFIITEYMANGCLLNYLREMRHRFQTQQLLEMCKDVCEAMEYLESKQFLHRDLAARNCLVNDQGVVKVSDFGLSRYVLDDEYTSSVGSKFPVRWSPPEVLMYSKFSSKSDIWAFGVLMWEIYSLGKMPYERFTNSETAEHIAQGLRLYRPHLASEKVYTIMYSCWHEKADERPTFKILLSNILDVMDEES
# [10] = target: Ribosomal protein S6 kinase alpha-1 (Homo sapiens, UniProt Q15418); test: Competitive binding affinity to RPS6KA1 kinase domain 2 (unknown origin) at 10 uM in presence of ATP relative to control
# Ribosomal protein S6 kinase alpha-1, sequence (Q15418 whole entry, the tested form may be a part): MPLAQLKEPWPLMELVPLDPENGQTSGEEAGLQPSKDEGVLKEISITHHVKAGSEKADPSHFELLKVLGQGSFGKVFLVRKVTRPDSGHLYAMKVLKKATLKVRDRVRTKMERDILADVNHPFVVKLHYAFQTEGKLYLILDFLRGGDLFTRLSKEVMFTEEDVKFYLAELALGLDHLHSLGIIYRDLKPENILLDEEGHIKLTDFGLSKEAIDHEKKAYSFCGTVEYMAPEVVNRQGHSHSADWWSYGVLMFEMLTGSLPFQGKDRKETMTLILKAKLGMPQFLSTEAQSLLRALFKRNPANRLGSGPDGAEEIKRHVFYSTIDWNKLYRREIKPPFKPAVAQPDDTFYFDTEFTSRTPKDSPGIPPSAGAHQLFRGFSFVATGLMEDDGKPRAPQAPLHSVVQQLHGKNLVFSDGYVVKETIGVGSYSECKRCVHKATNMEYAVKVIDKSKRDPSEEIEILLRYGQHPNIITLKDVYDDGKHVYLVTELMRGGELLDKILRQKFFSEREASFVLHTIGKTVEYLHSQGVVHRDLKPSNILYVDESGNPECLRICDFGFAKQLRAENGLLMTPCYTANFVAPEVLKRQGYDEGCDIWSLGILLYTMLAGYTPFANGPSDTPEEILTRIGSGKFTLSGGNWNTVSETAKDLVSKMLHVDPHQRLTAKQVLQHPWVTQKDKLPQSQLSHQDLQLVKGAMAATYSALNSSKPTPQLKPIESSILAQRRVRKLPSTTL
# Proto-oncogene tyrosine-protein kinase receptor Ret (Homo sapiens), sequence (P07949 whole entry): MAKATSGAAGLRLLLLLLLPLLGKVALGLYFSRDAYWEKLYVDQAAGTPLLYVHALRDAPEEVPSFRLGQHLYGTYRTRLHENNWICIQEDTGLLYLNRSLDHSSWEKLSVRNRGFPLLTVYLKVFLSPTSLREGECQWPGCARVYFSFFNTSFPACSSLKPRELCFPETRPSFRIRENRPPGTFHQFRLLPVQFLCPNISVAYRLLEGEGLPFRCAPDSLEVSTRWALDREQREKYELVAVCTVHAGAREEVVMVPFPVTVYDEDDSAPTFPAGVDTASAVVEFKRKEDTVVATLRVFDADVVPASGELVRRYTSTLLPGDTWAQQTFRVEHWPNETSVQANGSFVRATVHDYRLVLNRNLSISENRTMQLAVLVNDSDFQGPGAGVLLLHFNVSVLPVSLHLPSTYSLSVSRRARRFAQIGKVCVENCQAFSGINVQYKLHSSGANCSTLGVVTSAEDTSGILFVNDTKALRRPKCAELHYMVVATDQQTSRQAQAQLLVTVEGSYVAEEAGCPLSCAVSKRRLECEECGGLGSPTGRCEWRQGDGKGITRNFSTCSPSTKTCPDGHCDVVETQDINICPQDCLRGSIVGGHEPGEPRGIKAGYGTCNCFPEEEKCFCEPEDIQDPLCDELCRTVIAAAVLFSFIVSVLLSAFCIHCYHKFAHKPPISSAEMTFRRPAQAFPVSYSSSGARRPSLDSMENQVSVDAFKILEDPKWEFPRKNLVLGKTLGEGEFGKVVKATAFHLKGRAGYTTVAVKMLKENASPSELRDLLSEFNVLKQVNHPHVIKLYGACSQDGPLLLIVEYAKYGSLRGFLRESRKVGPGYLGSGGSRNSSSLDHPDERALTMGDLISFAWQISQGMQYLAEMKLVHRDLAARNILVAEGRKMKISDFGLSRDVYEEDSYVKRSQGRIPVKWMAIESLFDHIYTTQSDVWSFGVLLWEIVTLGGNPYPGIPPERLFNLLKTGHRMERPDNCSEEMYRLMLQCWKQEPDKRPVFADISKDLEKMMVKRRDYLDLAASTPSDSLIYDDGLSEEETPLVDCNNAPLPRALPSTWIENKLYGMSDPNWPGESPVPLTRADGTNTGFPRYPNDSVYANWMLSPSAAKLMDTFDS
inhibition [1] [%],inhibition [3] [%],inhibition [4] [%],inhibition [5] [%],inhibition [6] [%],IC50 [8] [µM],inhibition [9] [%],inhibition [10] [%],Compound,inhibition [2] [%],inhibition [7] [%]
< 50,< 50,75,< 50,< 50,2.7,< 50,100,O[C@H]1CC[C@H](Nc2nccc(-n3ncc4ccccc43)n2)CC1,< 50,< 50
< 50,< 50,< 50,< 50,< 50,2,< 50,95,O[C@H]1CC[C@H](Nc2nccc(-n3ccc4ccccc43)n2)CC1,< 50,< 50
–,–,–,–,–,1.1,–,–,CS(=O)(=O)CCCOc1cccc2c1ccn2-c1ccnc(N[C@H]2CC[C@H](C(=O)N3CCC(O)CC3)CC2)n1,–,> 85
–,< 50,100,84,73,0.54,< 50,–,N[C@H]1CC[C@H](Nc2nccc(-n3nnc4ccccc43)n2)CC1,< 50,94
–,< 50,97,< 50,< 50,1.8,< 50,–,O=C([C@H]1CC[C@H](Nc2nccc(-n3nnc4ccccc43)n2)CC1)N1CCOCC1,< 50,< 50
94,98,87,100,< 50,2.3,< 50,–,O[C@H]1CC[C@H](Nc2nccc(-c3n[nH]c4ccccc34)n2)CC1,< 50,94
< 50,< 50,86,< 50,< 50,0.79,< 50,100,O[C@H]1CC[C@H](Nc2nccc(-n3nnc4ccccc43)n2)CC1,81,96
